Results on 7 molecules are retold here after ChEMBL document CHEMBL1127697, “New N alpha-guanidinobenzoyl derivatives of hirudin-54-65 containing stabilized carboxyl or phosphoryl groups on the side chain of phenylalanine-63” (1994).

Residues, ends and D or L forms follow the SMILES beside them.

What all share (assay type): functional
For experiment [1], the species on record is Rattus norvegicus. Description: Concentration that doubles thrombin time (inhibition of fibrin clot) in rats. In a few lines:
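Plasma was incubated 2 min at 37 °C with inhibitor or vehicle, then thrombin (1.5 NIH/mL) was added and clotting time read on a coagulometer. Value is the µM concentration that doubles thrombin time relative to the no-inhibitor control.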

Experiment [2] has as its system Rattus norvegicus. The experiment in a line: Activated partial thromboplastin time at 60 min following intravenous administration in rats at a dose 8 mg/kg. A digest of the protocol: (§1)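 Sprague-Dawley rats (300–400 g) anesthetized with pentobarbital sodium (60 mg/kg ip). Peptide (1 mL) given iv via cannulated jugular vein. Carotid blood (1.5 mL) drawn 30 min before and at 1.5–60 min after dosing, then centrifuged 15 min at 3000g to platelet-poor plasma. APTT read on a coagulometer: plasma mixed with thromboplastin at 37 °C. Expressed as % of untreated animals; n = 4–6 independent experiments.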

Experiment [3] deals with Rattus norvegicus. The experiment in a line: Activated partial thromboplastin time at 1.5 min following intravenous administration in rats at a dose 8 mg/kg. A digest of the protocol: as §1
Experiment [4] relates to Rattus norvegicus. The experiment in a line: Activated partial thromboplastin time at 15 min following intravenous administration in rats at a dose 8 mg/kg. In a few lines:
as §1

The subject of experiment [5] is Rattus norvegicus. The experiment in a line: Activated partial thromboplastin time at 30 min following intravenous administration in rats at a dose 8 mg/kg. In a few lines: as §1
Experiment [6] relates to Rattus norvegicus. The experiment in a line: Activated partial thromboplastin time at 3 min following intravenous administration in rats at a dose 8 mg/kg. In a few lines: as §1
In experiment [7] the test system is Rattus norvegicus. The experiment in a line: Activated partial thromboplastin time at 5 min following intravenous administration in rats at a dose 8 mg/kg. A digest of the protocol:
as §1

For `CC[C@H](C)[C@H](NC(=O)C1C2CCC(CC2)N1C(=O)[C@H](CCC(=O)O)NC(=O)[C@H](Cc1ccccc1)NC(=O)[C@H](CC(=O)O)NC(=O)CNC(=O)c1ccc(NC(=N)N)cc1)C(=O)N1CCC[C@H]1C(=O)N[C@@H](CCC(=O)O)C(=O)N[C@@H](CCC(=O)O)C(=O)N[C@@H](Cc1ccc(O)cc1P(=O)(O)O)C(=O)N[C@@H](CC(C)C)C(=O)N[C@H](CCC(=O)O)C(=O)O` (stereo partly drawn), in the experiment listed under Rattus norvegicus [1], the Ctt2 was found to be 4 µM. Further, the Baseline amounted to 163% in the experiment on Rattus norvegicus [2]; 265% in the experiment with Rattus norvegicus [3]; 192% in the experiment on Rattus norvegicus [4]; 164% in the experiment on Rattus norvegicus [5]; 244% in the experiment with Rattus norvegicus [6]; 217% in the experiment with Rattus norvegicus [7].

Molecule `CC[C@H](C)[C@H](NC(=O)C1C2CCC(CC2)N1C(=O)[C@H](CCC(=O)O)NC(=O)C(Cc1ccccc1)NC(=O)[C@H](CC(=O)O)NC(=O)CNC(=O)c1ccc(NC(=N)N)cc1)C(=O)N1CCC[C@H]1C(=O)N[C@@H](CCC(=O)O)C(=O)N[C@@H](CCC(=O)O)C(=O)N[C@H](Cc1ccc(CC(=O)O)cc1)C(=O)N[C@@H](CC(C)C)C(=O)N[C@H](CCC(=O)O)C(=O)O` (stereo in doubt) displayed a Ctt2 in the experiment listed under Rattus norvegicus [1] of 50 µM.

Molecule `CC[C@H](C)[C@H](NC(=O)C1C2CCC(CC2)N1C(=O)[C@H](CCC(=O)O)NC(=O)[C@H](Cc1ccccc1)NC(=O)[C@H](CC(=O)O)NC(=O)CNC(=O)c1ccc(NC(=N)N)cc1)C(=O)N1CCC[C@H]1C(=O)N[C@@H](CCC(=O)O)C(=O)N[C@@H](CCC(=O)O)C(=O)N[C@@H](Cc1ccc(O)cc1)C(=O)N[C@@H](CC(C)C)C(=O)N[C@H](CCC(=O)O)C(=O)O` (stereo partly drawn) had a Ctt2 in the experiment listed under Rattus norvegicus [1] of 4.8 µM. Moreover, the Baseline in the experiment with Rattus norvegicus [2] turned out to be 96%; in the experiment on Rattus norvegicus [3], 158%; in the experiment with Rattus norvegicus [4], 115%; in the experiment with Rattus norvegicus [5] it was 111%; in the experiment with Rattus norvegicus [6], 145%; in the experiment on Rattus norvegicus [7], 133%.

Regarding `CC[C@H](C)[C@H](NC(=O)C1C2CCC(CC2)N1C(=O)[C@H](CCC(=O)O)NC(=O)[C@H](Cc1ccccc1)NC(=O)[C@H](CC(=O)O)NC(=O)CNC(=O)c1ccc(NC(=N)N)cc1)C(=O)N1CCC[C@H]1C(=O)N[C@@H](CCC(=O)O)C(=O)N[C@@H](CCC(=O)O)C(=O)N[C@@H](Cc1ccc(CC(=O)O)cc1)C(=O)N[C@@H](CC(C)C)C(=O)N[C@H](CCC(=O)O)C(=O)O` (stereo partly drawn), the Ctt2 in the experiment listed under Rattus norvegicus [1] stood at 1 µM. In addition, the Baseline came to 118% in the experiment with Rattus norvegicus [2]; 213% in the experiment with Rattus norvegicus [3]; 149% with Rattus norvegicus [4]; 141% in the experiment with Rattus norvegicus [5]; 205% with Rattus norvegicus [6]; 188% with Rattus norvegicus [7].

As to `CC[C@H](C)[C@H](NC(=O)C1C2CCC(CC2)N1C(=O)[C@H](CCC(=O)O)NC(=O)[C@H](Cc1ccccc1)NC(=O)[C@H](CC(=O)O)NC(=O)CNC(=O)c1ccc(NC(=N)N)cc1)C(=O)N1CCC[C@H]1C(=O)N[C@@H](CCC(=O)O)C(=O)N[C@@H](CCC(=O)O)C(=O)N[C@@H](Cc1ccc(P(=O)(O)O)cc1)C(=O)N[C@@H](CC(C)C)C(=O)N[C@H](CCC(=O)O)C(=O)O` (stereo partly drawn), the Ctt2 in the experiment listed under Rattus norvegicus [1] was 2.8 µM. The Baseline is 187% in the experiment with Rattus norvegicus [2]; 252% in the experiment with Rattus norvegicus [3]; 200% in the experiment with Rattus norvegicus [4]; 181% in the experiment on Rattus norvegicus [5]; 225% with Rattus norvegicus [6]; 217% in the experiment on Rattus norvegicus [7].

Turning to `CC[C@H](C)[C@H](NC(=O)C1C2CCC(CC2)N1C(=O)[C@H](CCC(=O)O)NC(=O)[C@H](Cc1ccccc1)NC(=O)[C@H](CC(=O)O)NC(=O)CNC(=O)c1ccc(NC(=N)N)cc1)C(=O)N1CCC[C@H]1C(=O)N[C@@H](CCC(=O)O)C(=O)N[C@@H](CCC(=O)O)C(=O)N[C@@H](Cc1ccc(O)cc1)C(=O)N[C@@H](CC(C)C)C(=O)O` (stereo partly drawn) (HELM PEPTIDE1{[N=C(N)Nc1ccc(C(=O)[*:2])cc1].G.D.F.E.[O=C(C1C2CCC(CC2)N1[*:1])[*:2]].I.P.E.E.Y.L}$$$$V2.0), in the experiment filed under Rattus norvegicus [1], the Ctt2 is 16.5 µM. The Baseline was found to be 98% with Rattus norvegicus [2]; 136% with Rattus norvegicus [3]; 108% in the experiment on Rattus norvegicus [4]; 100% in the experiment on Rattus norvegicus [5]; 123% in the experiment on Rattus norvegicus [6]; 115% with Rattus norvegicus [7].

The molecule `CC[C@H](C)[C@H](NC(=O)C1C2CCC(CC2)N1C(=O)[C@H](CCC(=O)O)NC(=O)[C@H](Cc1ccccc1)NC(=O)[C@H](CC(=O)O)NC(=O)CNC(=O)c1ccc(NC(=N)N)cc1)C(=O)N1CCC[C@H]1C(=O)N[C@@H](CCC(=O)O)C(=O)N[C@@H](CCC(=O)O)C(=O)N[C@@H](Cc1ccc(OP(=O)(O)O)cc1)C(=O)N[C@@H](CC(C)C)C(=O)N[C@H](CCC(=O)O)C(=O)O` (stereo partly drawn) displayed a Ctt2 in the experiment filed under Rattus norvegicus [1] of 0.9 µM. In addition, the Baseline in the experiment on Rattus norvegicus [2] is recorded as 107%; in the experiment with Rattus norvegicus [3], 201%; in the experiment on Rattus norvegicus [4] it was 125%; in the experiment on Rattus norvegicus [5], 110%; in the experiment with Rattus norvegicus [6], 162%; in the experiment with Rattus norvegicus [7], 147%.
